Measured values from ChEMBL document CHEMBL1155066, “Discovery of selective and nonpeptidic cathepsin S inhibitors” (Bioorg Med Chem Lett, 2008).
Activity calls are given as the source filed them. The rule behind the calls is not given here.

Assays:
Cathepsin S = Cathepsin S (Homo sapiens, UniProt P25774); test: Inhibition of human recombinant cathepsin S by fluorescence assay
How it was run: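 Recombinant human Cat S, fluorometric readout using Z-Leu-Leu-Arg-AMC substrate; IC50 reported.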

Cathepsin K = target: T1, Cathepsin K (Homo sapiens, UniProt P43235); test: Inhibition of human recombinant cathepsin K by fluorescence assay
T1 sequence (P43235 whole entry): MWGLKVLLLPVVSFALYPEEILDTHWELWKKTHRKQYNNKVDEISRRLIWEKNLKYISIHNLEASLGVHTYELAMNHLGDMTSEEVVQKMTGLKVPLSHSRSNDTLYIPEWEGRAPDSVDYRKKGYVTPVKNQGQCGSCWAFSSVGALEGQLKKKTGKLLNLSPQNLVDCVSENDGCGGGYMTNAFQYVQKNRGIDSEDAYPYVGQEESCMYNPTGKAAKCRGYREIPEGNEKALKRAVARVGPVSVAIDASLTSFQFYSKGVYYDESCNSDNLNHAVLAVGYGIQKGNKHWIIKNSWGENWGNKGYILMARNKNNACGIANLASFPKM
How it was run: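 Fluorometric assay with recombinant human Cat K; Z-Phe-Arg-AMC substrate; IC50 determined.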

Procathepsin L = Procathepsin L (Homo sapiens, UniProt P07711); test: Inhibition of human recombinant cathepsin L by fluorescence assay
Chain of Procathepsin L (P07711 whole entry): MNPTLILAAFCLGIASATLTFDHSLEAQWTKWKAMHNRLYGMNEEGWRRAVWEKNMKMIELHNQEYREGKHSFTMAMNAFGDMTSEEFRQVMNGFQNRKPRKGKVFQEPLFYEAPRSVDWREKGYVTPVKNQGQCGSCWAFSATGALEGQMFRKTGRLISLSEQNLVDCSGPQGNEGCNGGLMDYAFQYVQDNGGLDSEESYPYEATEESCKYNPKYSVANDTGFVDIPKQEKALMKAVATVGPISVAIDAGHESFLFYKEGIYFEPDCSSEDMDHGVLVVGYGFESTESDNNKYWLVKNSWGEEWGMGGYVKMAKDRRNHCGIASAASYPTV
How it was run: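 Recombinant human Cat L measured fluorometrically with Z-Phe-Arg-AMC as substrate; IC50 reported.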

[1] = target: Cathepsin S (Mus musculus) (UniProt O70370); test: Inhibition of cathepsin S in mouse splenocytes assessed as MHC2 associated invariant chain degradation at 1 uM; assay type: cell-based
How it was run: (§1)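 Cellular secondary assay in mouse splenocytes; degradation of MHC class II associated invariant chain monitored after compound exposure at a single concentration.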

[2] = Plasma clearance in Sprague-Dawley rat at 1.6 mg/kg, iv or 4.0 mg/kg, po; assay type: ADME, organism-based
[3] = Half life in Sprague-Dawley rat at 1.6 mg/kg, iv; assay type: ADME, organism-based; set-up: dose 1.6 mg/kg, route intravenous; details: in vivo
[4] = Cmax in Sprague-Dawley rat at 1.0 mg/kg, po; assay type: ADME, organism-based; set-up: dose 1 mg/kg, route oral; details: in vivo
[5] = AUC in Sprague-Dawley rat at 1.0 mg/kg, po; assay type: ADME, organism-based; set-up: dose 1 mg/kg, route oral; details: plasma
[6] = Oral bioavailability in Sprague-Dawley rat at 4.0 mg/kg, po; assay type: ADME, organism-based; details: in vivo
[7] = target: Cathepsin S (Mus musculus) (UniProt O70370); test: Inhibition of cathepsin S in mouse splenocytes assessed as MHC2 associated invariant chain degradation at 10 uM; assay type: cell-based; how it was run: as §1
[8] = Plasma clearance in Sprague-Dawley rat at 1.0 mg/kg, iv or 3.0 mg/kg, po; assay type: ADME, organism-based
[9] = Half life in Sprague-Dawley rat at 1.0 mg/kg, iv; assay type: ADME, organism-based; set-up: dose 1 mg/kg, route intravenous; details: in vivo
[10] = Oral bioavailability in Sprague-Dawley rat at 3.0mg/kg, po; assay type: ADME, organism-based; details: in vivo, 3 mg/kg

Chain of Cathepsin S (P25774 whole entry): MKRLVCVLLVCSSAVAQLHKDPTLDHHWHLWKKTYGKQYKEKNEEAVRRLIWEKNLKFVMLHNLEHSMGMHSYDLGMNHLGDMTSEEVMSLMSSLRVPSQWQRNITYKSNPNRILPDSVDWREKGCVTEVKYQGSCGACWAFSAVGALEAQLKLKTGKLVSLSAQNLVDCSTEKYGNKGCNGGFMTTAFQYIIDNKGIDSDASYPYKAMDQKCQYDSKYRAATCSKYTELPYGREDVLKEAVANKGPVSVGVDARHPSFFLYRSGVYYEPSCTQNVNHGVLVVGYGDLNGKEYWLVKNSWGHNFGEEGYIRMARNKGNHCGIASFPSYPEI

| SMILES | IC50 (Cathepsin S) | IC50 (Cathepsin K) | IC50 (Procathepsin L) | other results |
| --- | --- | --- | --- | --- |
| CC(=O)Nc1ccc(OCc2cc3cnc(C#N)nc3n2CCC2CCCCC2)cc1 | 8 nM | > 1000 nM | > 1000 nM | – |
| CC(C)(C)CCn1c(Cc2ccc(Cl)cc2)cc2cnc(C#N)nc21 | 2 nM | < 1 nM | 18 nM | Activity [1]: Active |
| N#Cc1ncc2cc(COc3ccc(C(N)=O)cc3)n(CCC3CCCCC3)c2n1 | 2 nM | 280 nM | > 1000 nM | clearance [2]: 83.3 mL/min/kg; half-life [3]: 0.7 h; Cmax [4]: 25 nM; AUC [5]: 0.108 µM·h; bioavailability [6]: 21% |
| N#Cc1ncc2cc(CC3CCCCC3)n(CCC3CCCCC3)c2n1 | 140 nM | – | > 1000 nM | – |
| CC(C)C[C@@H](NC(=O)N1CCOCC1)C(=O)N[C@@H](/C=C/S(=O)(=O)c1ccccc1)CCc1ccccc1 | – | – | – | Activity [1]: Active |
| CC(C)(C)Cn1c(Cc2ccc(Cl)cc2)cc2cnc(C#N)nc21 | – | < 1 nM | 96 nM | – |
| CCC(=O)Nc1ccc(OCc2cc3cnc(C#N)nc3n2CCC2CCCCC2)cc1 | 12 nM | > 1500 nM | > 4000 nM | – |
| N#Cc1ncc2cc(Cc3ccc(Cl)cc3)n(CCc3ccccc3)c2n1 | 64 nM | 100 nM | 23 nM | – |
| N#Cc1ncc2cc(Cc3ccc(Cl)cc3)n(CCC3CCCCCCC3)c2n1 | 99 nM | > 1000 nM | > 1000 nM | – |
| N#Cc1ncc2cc(Cc3ccc(Cl)cc3)n(CCC3CCCCCC3)c2n1 | 33 nM | > 1000 nM | 840 nM | – |
| N#Cc1ncc2cc(Cc3ccc(Cl)cc3)n(CCc3cccc(Cl)c3)c2n1 | 190 nM | > 1000 nM | 40 nM | – |
| N#Cc1ncc2cc(Cc3ccc(Cl)cc3)n(CCN3CCCCC3)c2n1 | > 1000 nM | > 1000 nM | > 1000 nM | – |
| N#Cc1ncc2cc(Cc3ccc(Cl)cc3)n(CCC3CCCC3)c2n1 | 7 nM | 17 nM | 260 nM | – |
| N#Cc1ncc2cc(COc3ccccc3)n(CCC3CCCCC3)c2n1 | 10 nM | > 1000 nM | > 1000 nM | – |
| N#Cc1ncc2cc(COc3cccc(C(N)=O)c3)n(CCC3CCCCC3)c2n1 | 7 nM | 390 nM | > 1000 nM | – |
| N#Cc1ncc2cc(COc3cccc(CCC(=O)O)c3)n(CCC3CCCCC3)c2n1 | 6 nM | > 5000 nM | > 5000 nM | Activity [7]: inactive |

| SMILES | IC50 (Cathepsin S) | IC50 (Cathepsin K) | IC50 (Procathepsin L) | other results |
| --- | --- | --- | --- | --- |
| N#Cc1ncc2cc(Cc3ccc(Cl)cc3)n(CCc3ccc(Cl)cc3)c2n1 | 19 nM | > 1000 nM | 86 nM | – |
| N#Cc1ncc2cc(Cc3cccc4ccccc34)n(CCC3CCCCC3)c2n1 | 440 nM | – | – | – |
| CC(C)(C)CCCn1c(Cc2ccc(Cl)cc2)cc2cnc(C#N)nc21 | 320 nM | 100 nM | > 1000 nM | – |
| CN(Cc1cc2cnc(C#N)nc2n1CCC1CCCCC1)c1ccccc1 | 52 nM | > 1000 nM | > 1000 nM | – |
| CC(=O)N1CCC(c2ccc(OCc3cc4cnc(C#N)nc4n3CCC3CCCCC3)cc2)CC1 | 15 nM | > 1000 nM | > 1000 nM | Cmax [4]: 17 nM; AUC [5]: 0.103 µM·h; clearance [8]: 88.3 mL/min/kg; half-life [9]: 1.3 h; bioavailability [10]: 25% |
| CC(=O)N1CC=C(c2ccc(OCc3cc4cnc(C#N)nc4n3CCC3CCCCC3)cc2)CC1 | 13 nM | > 1000 nM | > 1000 nM | Cmax [4]: 43 nM; AUC [5]: 0.346 µM·h; clearance [8]: 41.7 mL/min/kg; half-life [9]: 1.4 h; bioavailability [10]: 38% |
| N#Cc1ncc2cc(Cc3ccc(Cl)cc3)n(CC3CCCCC3)c2n1 | 110 nM | 6 nM | 370 nM | – |
| CC(=O)N1CCN(c2ccc(OCc3cc4cnc(C#N)nc4n3CCC3CCCCC3)cc2)CC1 | 9 nM | > 1500 nM | > 4000 nM | Cmax [4]: 34 nM; AUC [5]: 0.242 µM·h; clearance [8]: 66.7 mL/min/kg; half-life [9]: 1.2 h; bioavailability [10]: 47%; Activity [1]: Active |
| N#Cc1ncc2cc(COc3ccccn3)n(CCC3CCCCC3)c2n1 | 11 nM | 250 nM | 790 nM | – |
| COc1ccc(Cc2cc3cnc(C#N)nc3n2CCC2CCCCC2)cc1 | 110 nM | 280 nM | > 1000 nM | – |
| N#Cc1ncc2cc(CSc3ccncc3)n(CCC3CCCCC3)c2n1 | 6 nM | 480 nM | > 1000 nM | – |
| N#Cc1ncc2cc(Cc3ccc(Cl)cc3)n(CCCC3CCCCC3)c2n1 | 150 nM | > 1000 nM | > 1000 nM | – |
| N#Cc1ncc2cc(CNc3ccccc3)n(CCC3CCCCC3)c2n1 | 24 nM | > 1000 nM | > 1000 nM | – |
| N#Cc1ncc2cc(Cc3ccc(Cl)cc3)n(CCC3CCCCC3)c2n1 | 21 nM | 220 nM | 320 nM | – |
| N#Cc1ncc2cc(COc3ccc(C(=O)O)cc3)n(CCC3CCCCC3)c2n1 | 16 nM | > 2000 nM | > 2000 nM | Activity [7]: inactive |
